Data: ChEMBL document CHEMBL3875163, “Novel urea and bis-urea primaquine derivatives with hydroxyphenyl or halogenphenyl substituents: Synthesis and biological evaluation” (Eur J Med Chem, 2016)
≈ marks a conversion by molar mass, not a printed value.

How the values were obtained:
[1] = Growth inhibition of human MCF7 cells by alamar blue assay; format: functional
[2] = Growth inhibition of human NCI-H460 cells after 72 hrs by MTT assay; format: functional, cell-based; conditions: NCI-H460, 72 h
Procedure, shortened: (§1)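 Modified NCI DTP protocol: cells in DMEM with 10% FBS, 2 mM glutamine, antibiotics, 37 °C, 5% CO2; seeded 1 × 10^4 to 3 × 10^4 cells/ml on day 0, exposed to five 10-fold dilutions (10^-8 to 10^-4 M) for 72 h; solvent control. MTT read-out; quadruplicate points in three experiments; IC50 by linear regression of growth percentages bracketing 50%.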

Glycine max = assay: Inhibition of soybean LOX assessed as reduction in conversion of sodium linoleate to 13-hydroperoxylinoleic acid at 1 x 10^-4 M relative to control
Procedure, shortened: (§2)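 Soybean lipoxygenase incubated at room temperature with sodium linoleate (0.1 mM) and test compound (DMSO stocks); formation of 13-hydroperoxylinoleic acid read at 234 nm. Single-point screening at 1 × 10^-4 M; IC50 from several concentrations. At least triplicate.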

[3] = Antioxidant activity assessed as inhibition of AAPH-induced linoleic acid lipid peroxidation at 1 x 10^-4 M by UV-absorbance method relative to control; format: functional
Procedure, shortened: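 Linoleic acid peroxidation: 16 mM sodium linoleate dispersion in 0.05 M phosphate buffer pH 7.4 at 37 °C under air, initiated by AAPH (40 mM solution); compound at 1 × 10^-4 M; oxidation followed at 234 nm. At least triplicate.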

[4] = Growth inhibition of human HeLa cells after 72 hrs by MTT assay; format: functional, cell-based
[5] = Growth inhibition of mouse L1210 cells after 72 hrs by MTT assay; format: functional, cell-based; conditions: L1210, 72 h
[6] = Growth inhibition of human SW620 cells after 72 hrs by MTT assay; format: functional, cell-based; conditions: SW-620, 72 h; procedure, shortened: as §1
[7] = Antioxidant activity assessed as DPPH radical scavenging activity at 100 uM after 60 mins relative to control; format: functional
Procedure, shortened: (§3)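 Compound in DMSO added to DPPH in absolute ethanol, 0.1 mM final; absorbance at 517 nm after 20 and 60 min at room temperature. At least triplicate.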

[8] = Antioxidant activity assessed as DPPH radical scavenging activity at 100 uM after 20 mins relative to control; format: functional; procedure, shortened: as §3
[9] = Growth inhibition of human MIAPaCa2 cells after 72 hrs by MTT assay; format: functional, cell-based; conditions: MIA PaCa-2, 72 h
[10] = Inhibition of soybean LOX assessed as reduction in conversion of sodium linoleate to 13-hydroperoxylinoleic acid; design: species or system Glycine max; procedure, shortened: as §2
[11] = Growth inhibition of human Molt4/C8 cells after 72 hrs by MTT assay; format: functional, cell-based; conditions: MOLT-4, 72 h
[12] = Growth inhibition of human CEM cells after 72 hrs by MTT assay; format: functional, cell-based; conditions: CCRF-CEM
[13] = Growth inhibition of human MCF7 cells after 72 hrs by MTT assay; format: functional, cell-based; conditions: MCF7, 72 h; procedure, shortened: as §1
Candida albicans = assay: Antifungal activity against Candida albicans ATCC 90028 after 18 hrs by serial microdilution broth assay; format: functional; conditions: ATCC 90028, 18 h
Procedure, shortened: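 Yeast microdilution in RPMI 1640 with glutamine plus 2% glucose, 1000 to 0.78125 µg/ml from 10 mg/ml DMSO stocks. Growth read with XTT (10 mg/ml) mixed 7:1 with menadione (1 mg/ml in acetone), absorbance at 540 nm. MIC taken as lowest concentration giving 50% growth inhibition versus untreated cells; tests in duplicate.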

Bacillus pumilus = assay: Antibacterial activity against Bacillus pumilus NCTC 8241 after 18 hrs by serial microdilution broth assay; format: functional; conditions: NCTC 8241, 18 h
Procedure, shortened: (§4)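 Broth microdilution MIC per EUCAST for aerobic bacteria in Mueller-Hinton broth, serial dilution 1000 to 0.78125 µg/ml from 10 mg/ml DMSO stocks. Inoculum from trypticase soy broth cultures (18 h, 37 °C), set to 0.5 McFarland in PBS pH 7.4, diluted 1:10. 18 h aerobic incubation at 35 °C in dark, then TTC 0.5 mg/ml for 3 h, HCl-isopropanol, A490. MIC = lowest concentration giving 50% inhibition versus untreated; duplicates.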

Staphylococcus aureus [14] = assay: Antibacterial activity against methicillin sensitive Staphylococcus aureus ATCC 25213 after 18 hrs by serial microdilution broth assay; format: functional; conditions: ATCC 25213, 18 h; procedure, shortened: as §4
Staphylococcus aureus [15] = assay: Antibacterial activity against methicillin resistant Staphylococcus aureus MFBF 10679 after 18 hrs by serial microdilution broth assay; format: functional; conditions: MFBF 10679, 18 h
Procedure, shortened: (§5)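 EUCAST-based broth microdilution in Mueller-Hinton broth. Glycerol stock cultures grown in trypticase soy broth 18 h at 37 °C; inoculum in PBS pH 7.4 at 0.5 McFarland, diluted 1:10 in broth. Compounds from DMSO stocks, 1000 to 0.78125 µg/ml; 18 h aerobic, 35 °C, dark. TTC 0.5 mg/ml added, 3 h, then HCl/isopropanol, A490. MIC = lowest concentration giving 50% inhibition vs untreated; duplicates, averaged.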

Bacillus cereus = assay: Antibacterial activity against Bacillus cereus ATCC 11778 after 18 hrs by serial microdilution broth assay; format: functional; conditions: ATCC 11778, 18 h; procedure, shortened: as §4
Staphylococcus aureus [16] = assay: Antibacterial activity against methicillin sensitive Staphylococcus aureus ATCC 25923 after 18 hrs by serial microdilution broth assay; format: functional; conditions: ATCC 25923, 18 h; procedure, shortened: as §5
Pseudomonas aeruginosa [17] = assay: Antibacterial activity against multi-drug resistant Pseudomonas aeruginosa MFBF after 18 hrs by serial microdilution broth assay; format: functional; procedure, shortened: as §5
Pseudomonas aeruginosa [18] = assay: Antibacterial activity against Pseudomonas aeruginosa ATCC 9027 after 18 hrs by serial microdilution broth assay; format: functional; conditions: ATCC 9027, 18 h; procedure, shortened: as §5
Escherichia coli = assay: Antibacterial activity against Escherichia coli ATCC 10535 after 18 hrs by serial microdilution broth assay; format: functional; conditions: ATCC 10535, 18 h; procedure, shortened: as §4
Enterococcus faecalis [19] = assay: Antibacterial activity against vancomycin resistant Enterococcus faecalis MFBF 11419 after 18 hrs by serial microdilution broth assay; format: functional; conditions: MFBF 11419, 18 h; procedure, shortened: as §5
Enterococcus faecalis [20] = assay: Antibacterial activity against vancomycin susceptible Enterococcus faecalis ATCC 29212 after 18 hrs by serial microdilution broth assay; format: functional; conditions: ATCC 29212, 18 h; procedure, shortened: as §4
Staphylococcus aureus [21] = assay: Antibacterial activity against Staphylococcus aureus ATCC 6538 after 18 hrs by serial microdilution broth assay; format: functional; conditions: ATCC 6538, 18 h; procedure, shortened: as §4
[22] = Cytotoxicity against HEK cells assessed as reduction in cell viability at 6.25 to 100 ug/ml after 24 hrs by MTT assay; format: toxicity, cell-based; conditions: human, hek293, 24 h
Procedure, shortened: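 HEK 293 cells, 5 × 10^3 per well, treated next day for 24 h with compound (range within 200 to 1.5625 µg/ml). MTT 0.5 mg/ml in DMEM/10% FBS, 4 h at 37 °C, 5% CO2; formazan in DMSO, A570. Viability as percent of untreated control; triplicates, three independent experiments.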

Bacillus spizizenii = assay: Antibacterial activity against Bacillus subtilis ATCC 6633 after 18 hrs by serial microdilution broth assay; format: functional; conditions: ATCC 6633, 18 h; procedure, shortened: as §4
[23] = Hemolytic activity against human RBC at 100 ug/ml after 1 hr relative to control; format: ADME, cell-based, Erythrocyte; conditions: red blood cells (RBC), read-out: Activity
Staphylococcus aureus [24] = assay: Antibacterial activity against methicillin resistant Staphylococcus aureus MFBF 10682 after 18 hrs by serial microdilution broth assay; format: functional; conditions: MFBF 10682, 18 h; procedure, shortened: as §5
Pseudomonas aeruginosa [25] = assay: Antibacterial activity against Pseudomonas aeruginosa ATCC 27853 after 18 hrs by serial microdilution broth assay; format: functional; conditions: ATCC 27853, 18 h; procedure, shortened: as §4

SMILES	IC50 [2] [µM]	inhibition (Glycine max) [%]	inhibition [3] [%]	IC50 [4] [µM]	IC50 [5] [µM]	IC50 [6] [µM]	Activity [7] [%]	Activity [8] [%]	IC50 [9] [µM]	IC50 [11] [µM]	IC50 [12] [µM]	IC50 [13] [µM]	other results
COc1cccc2c1C(=O)c1c(O)c3c(c(O)c1C2=O)C[C@@](O)(C(=O)CO)C[C@@H]3O[C@H]1C[C@H](N)[C@H](O)[C@H](C)O1 [DOXORUBICIN]													IC95 [1]: 1 µM
COc1cc(NC(C)CCCNC(=O)NNC(=O)Nc2cccc(F)c2)c2ncccc2c1 (stereo not drawn)	50	67.4	58.2	> 250	108	9.5	100	75.7	69	≥ 250	98	0.15	IC50 [10]: 40 µM
COc1cc(NC(C)CCCNC(=O)Nc2cccc(O)c2)c2ncccc2c1 (stereo not drawn)	25	50.8	66.9	48	25	27	52.3	48.6	46	24	32	11	MIC50 (Candida albicans): > 100 µg/mL; MIC50 (Bacillus pumilus): 12.5 µg/mL (≈ 31.7 µM); MIC50 (Staphylococcus aureus [14]): 50 µg/mL (≈ 127 µM); MIC50 (Staphylococcus aureus [15]): 100 µg/mL (≈ 254 µM); MIC50 (Bacillus cereus): 50 µg/mL (≈ 127 µM); MIC50 (Staphylococcus aureus [16]): 50 µg/mL (≈ 127 µM); MIC50 (Pseudomonas aeruginosa [17]): 100 µg/mL (≈ 254 µM); MIC50 (Pseudomonas aeruginosa [18]): 100 µg/mL (≈ 254 µM); MIC50 (Escherichia coli): 100 µg/mL (≈ 254 µM); MIC50 (Enterococcus faecalis [19]): > 100 µg/mL; MIC50 (Enterococcus faecalis [20]): > 100 µg/mL; MIC50 (Staphylococcus aureus [21]): 20 µg/mL (≈ 50.7 µM); Activity [22]: Non-Toxic; MIC50 (Bacillus spizizenii): 50 µg/mL (≈ 127 µM); hemolysis at 1 h, 100 ug/ml [23]: < 1%; MIC50 (Staphylococcus aureus [24]): 50 µg/mL (≈ 127 µM); MIC50 (Pseudomonas aeruginosa [25]): 50 µg/mL (≈ 127 µM)
